Measured values: ChEMBL document CHEMBL1125581 (J Med Chem, 1991)
Blank lines part the entries; values can stand above or below the compound they belong to.

What was measured:
[1] = target: T1, Muscarinic acetylcholine receptor M1 (Rattus norvegicus, UniProt P08482); experiment: The compound was tested for the inhibition of binding of [3H]N-Methyl-scopolamine to muscarinic acetylcholine receptor M1 of transfected A9L cells.; type: cell-based
T1 sequence (P08482 whole entry): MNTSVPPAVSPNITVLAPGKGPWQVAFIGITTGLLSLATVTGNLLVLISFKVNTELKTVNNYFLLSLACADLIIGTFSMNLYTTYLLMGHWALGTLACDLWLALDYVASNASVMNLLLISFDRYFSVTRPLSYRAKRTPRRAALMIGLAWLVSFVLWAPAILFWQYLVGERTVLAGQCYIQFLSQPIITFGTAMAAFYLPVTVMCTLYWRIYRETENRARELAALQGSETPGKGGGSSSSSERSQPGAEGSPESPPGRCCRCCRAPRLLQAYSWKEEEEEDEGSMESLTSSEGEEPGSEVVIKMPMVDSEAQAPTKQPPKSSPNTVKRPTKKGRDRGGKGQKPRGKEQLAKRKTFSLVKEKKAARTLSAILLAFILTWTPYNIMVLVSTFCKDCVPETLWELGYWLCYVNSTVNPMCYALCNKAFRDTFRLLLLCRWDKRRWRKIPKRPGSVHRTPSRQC
How it was run: (§1)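 Confluent A9L (transfected m1/m3) or NG108-15 (m4) cultures were lysed in 2 mM Tris-HCl pH 7.1/1 mM EDTA, 30 min, 2 °C, then homogenized. Crude membranes were spun at 50000g. Membranes (150–300 μg protein) were incubated with 0.5 nM [3H]NMS and varied analogue in DMEM-Hepes for 90 min at 37 °C, then filtered. Nonspecific binding was set with 1 μM atropine. Ki values are from 1–3 triplicate determinations.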

[2] = target: T2, Muscarinic acetylcholine receptor M2 (Rattus norvegicus, UniProt P10980); experiment: The compound was tested for the inhibition of binding of [3H]N-Methyl-scopolamine to muscarinic acetylcholine receptor M2 of rat heart tissue membranes.; type: cell membranes, Membrane
T2 sequence (P10980 whole entry): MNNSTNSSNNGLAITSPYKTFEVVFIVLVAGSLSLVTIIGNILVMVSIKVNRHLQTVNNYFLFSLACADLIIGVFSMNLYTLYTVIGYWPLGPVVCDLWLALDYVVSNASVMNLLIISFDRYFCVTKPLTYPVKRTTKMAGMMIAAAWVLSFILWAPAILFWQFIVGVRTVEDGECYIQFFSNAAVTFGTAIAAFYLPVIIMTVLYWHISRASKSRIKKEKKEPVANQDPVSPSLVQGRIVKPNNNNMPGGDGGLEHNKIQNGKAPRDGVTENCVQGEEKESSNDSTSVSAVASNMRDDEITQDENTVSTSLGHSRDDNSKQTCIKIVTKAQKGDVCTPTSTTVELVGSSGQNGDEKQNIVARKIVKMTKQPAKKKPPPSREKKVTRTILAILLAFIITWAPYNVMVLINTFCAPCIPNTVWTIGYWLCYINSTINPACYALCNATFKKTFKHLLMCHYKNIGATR
How it was run: (§2)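 Rat heart membranes (150–300 μg protein) incubated 90 min at 37 °C in DMEM-Hepes with 0.5 nM [3H]NMS and varied unlabeled analogue concentrations. Bound radioligand collected by rapid GF/B filtration, washed with ice-cold 0.9% NaCl, and scintillation counted. Nonspecific binding with 1 μM atropine subtracted. Ki values come from one to three determinations, each in triplicate.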

[3] = target: T3, Muscarinic acetylcholine receptor M3 (Rattus norvegicus, UniProt P08483); experiment: The compound was tested for the inhibition of binding of [3H]N-Methyl-scopolamine to Muscarinic acetylcholine receptor M3 of transfected A9L cells.; type: cell-based
How it was run: (§3)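 Crude membranes (150–300 μg protein) were incubated 90 min at 37 °C in DMEM-Hepes with 0.5 nM [3H]NMS and a range of unlabeled analogue concentrations. Incubation was stopped by rapid GF/B filtration, followed by ice-cold 0.9% NaCl washes and scintillation counting. Nonspecific binding was defined with 1 μM atropine and subtracted. Ki came from one to three determinations, each run in triplicate.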

[4] = target: T4, Muscarinic acetylcholine receptor M4 (Rattus norvegicus, UniProt P08485); experiment: Inhibition of binding of [3H]N-Methyl-scopolamine to Muscarinic acetylcholine receptor M4 of NG108-15 cells.; type: cell-based; how it was run: as §1
T4 sequence (P08485 whole entry): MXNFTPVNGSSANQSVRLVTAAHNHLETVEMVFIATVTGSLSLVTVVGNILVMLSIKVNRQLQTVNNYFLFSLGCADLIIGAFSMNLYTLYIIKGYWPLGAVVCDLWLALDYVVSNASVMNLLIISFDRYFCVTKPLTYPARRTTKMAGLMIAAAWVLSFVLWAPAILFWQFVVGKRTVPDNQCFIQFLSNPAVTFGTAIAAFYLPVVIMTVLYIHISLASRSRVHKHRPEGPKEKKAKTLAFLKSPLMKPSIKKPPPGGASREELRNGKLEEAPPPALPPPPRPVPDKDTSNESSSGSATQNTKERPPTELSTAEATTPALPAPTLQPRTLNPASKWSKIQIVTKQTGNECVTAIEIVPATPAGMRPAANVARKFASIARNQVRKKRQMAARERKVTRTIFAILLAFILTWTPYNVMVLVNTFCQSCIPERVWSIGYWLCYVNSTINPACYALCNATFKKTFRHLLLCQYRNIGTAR

[5] = target: T1, Muscarinic acetylcholine receptor M1; experiment: Inhibition of binding of [3H]N-Methyl-scopolamine to Muscarinic acetylcholine receptor M1 of transfected A9L cells.; type: cell-based; how it was run: as §1
[6] = target: T2, Muscarinic acetylcholine receptor M2; experiment: Inhibition of binding of [3H]N-Methyl-scopolamine to Muscarinic acetylcholine receptor M2 of rat heart tissue membranes.; type: cell membranes, Membrane; how it was run: as §2
[7] = target: T2, Muscarinic acetylcholine receptor M2; experiment: The compound was tested for the inhibition of binding of [3H]N-Methyl-scopolamine to muscarinic acetylcholine receptor M2 of rat heart tissue membranes; type: cell membranes, Membrane; how it was run: as §3
[8] = target: T3, Muscarinic acetylcholine receptor M3; experiment: The compound was tested for the inhibition of binding of [3H]N-Methyl-scopolamine to muscarinic acetylcholine receptor M3 of transfected A9L cells.; type: cell-based; how it was run: as §3
[9] = target: T1, Muscarinic acetylcholine receptor M1; experiment: The compound was tested for the inhibition of binding of [3H]N-Methyl-scopolamine to muscarinic acetylcholine receptor M1r of transfected A9L cells.; type: cell-based; how it was run: as §3
[10] = target: T3, Muscarinic acetylcholine receptor M3; experiment: Compound was tested for the inhibition of binding of [3H]N-Methyl-scopolamine to mmuscarinic acetylcholine receptor M3 of transfected rat A9L cells; type: cell-based; how it was run: as §1
[11] = target: T2, Muscarinic acetylcholine receptor M2; experiment: Inhibition of binding of [3H]N-methylscopolamine to muscarinic acetylcholine receptor M2 of rat heart tissue membrane.; type: tissue-based; how it was run: as §2
[12] = target: T1, Muscarinic acetylcholine receptor M1; experiment: Inhibition of binding of [3H]N-methylscopolamine to muscarinic acetylcholine receptor M1 of transfected rat A9L cells.; type: cell-based
[13] = target: T4, Muscarinic acetylcholine receptor M4; experiment: Inhibition of binding of [3H]N-Methyl-scopolamine to muscarinic acetylcholine receptor M4 of rat […] NG108-15 cells; type: cell-based

T3 sequence (P08483 whole entry): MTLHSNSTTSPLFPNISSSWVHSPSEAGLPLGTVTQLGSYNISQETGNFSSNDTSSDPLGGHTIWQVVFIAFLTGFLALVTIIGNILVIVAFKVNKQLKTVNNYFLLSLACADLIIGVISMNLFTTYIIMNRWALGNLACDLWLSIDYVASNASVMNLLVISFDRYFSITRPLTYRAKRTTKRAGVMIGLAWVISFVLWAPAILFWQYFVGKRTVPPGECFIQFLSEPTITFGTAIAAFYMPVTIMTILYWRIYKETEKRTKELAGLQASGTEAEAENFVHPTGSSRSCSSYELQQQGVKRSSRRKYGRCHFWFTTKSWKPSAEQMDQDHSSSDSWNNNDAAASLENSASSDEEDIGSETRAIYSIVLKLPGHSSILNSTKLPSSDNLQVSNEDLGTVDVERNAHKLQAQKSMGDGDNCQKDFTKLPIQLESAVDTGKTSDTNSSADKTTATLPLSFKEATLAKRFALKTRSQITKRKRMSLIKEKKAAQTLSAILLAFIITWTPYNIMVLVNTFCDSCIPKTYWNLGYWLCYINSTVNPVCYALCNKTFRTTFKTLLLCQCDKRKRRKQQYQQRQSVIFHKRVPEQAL

Ki [1]: 7700 nM
Ki [2]: 8000 nM
Structure (SMILES): CCN1C(=O)c2ccccc2N(C(=O)CN2CCN(C)CC2)c2ncccc21

Structure (SMILES): O=C1Nc2cccnc2N(C(=O)CN2CCN(CCCl)CC2)c2ccccc21
Ki [3]: 78 nM
Ki [4]: 130 nM
Ki [5]: 52 nM
Ki [6]: 210 nM

Structure (SMILES): CN1CCN(CC(=O)N2c3cc(CO[Si](C)(C)C(C)(C)C)ccc3C(=O)Nc3cccnc32)CC1
Ki [7]: 4400 nM
Ki [8]: > 30000 nM
Ki [9]: > 30000 nM

Ki [10]: 4020 nM
Ki [11]: 2650 nM
Ki [12]: 2840 nM
Ki [13]: 2940 nM
Structure (SMILES): CNC(=O)c1ccc(CN2CCN(CC(=O)N3c4ccccc4C(=O)Nc4cccnc43)CC2)cc1
